Measurements as given in publication PMC4681656 (Organic & biomolecular chemistry, 2016).
Entries after “also recorded” stand apart in the source; their conditions may differ.

How the values were obtained:
[1] = target: vimentin rod domain (residues 99-411) (Homo sapiens, UniProt P08670); experiment: Vimentin-arylquin binding assay by intrinsic arylquin fluorescence; details: fluorescence titration
hERG potassium channel = hERG potassium channel (Homo sapiens, UniProt Q12809); experiment: [3H]-dofetilide binding assay with hERG-HEK293 cell membranes
hERG potassium channel, sequence (Q12809 whole entry): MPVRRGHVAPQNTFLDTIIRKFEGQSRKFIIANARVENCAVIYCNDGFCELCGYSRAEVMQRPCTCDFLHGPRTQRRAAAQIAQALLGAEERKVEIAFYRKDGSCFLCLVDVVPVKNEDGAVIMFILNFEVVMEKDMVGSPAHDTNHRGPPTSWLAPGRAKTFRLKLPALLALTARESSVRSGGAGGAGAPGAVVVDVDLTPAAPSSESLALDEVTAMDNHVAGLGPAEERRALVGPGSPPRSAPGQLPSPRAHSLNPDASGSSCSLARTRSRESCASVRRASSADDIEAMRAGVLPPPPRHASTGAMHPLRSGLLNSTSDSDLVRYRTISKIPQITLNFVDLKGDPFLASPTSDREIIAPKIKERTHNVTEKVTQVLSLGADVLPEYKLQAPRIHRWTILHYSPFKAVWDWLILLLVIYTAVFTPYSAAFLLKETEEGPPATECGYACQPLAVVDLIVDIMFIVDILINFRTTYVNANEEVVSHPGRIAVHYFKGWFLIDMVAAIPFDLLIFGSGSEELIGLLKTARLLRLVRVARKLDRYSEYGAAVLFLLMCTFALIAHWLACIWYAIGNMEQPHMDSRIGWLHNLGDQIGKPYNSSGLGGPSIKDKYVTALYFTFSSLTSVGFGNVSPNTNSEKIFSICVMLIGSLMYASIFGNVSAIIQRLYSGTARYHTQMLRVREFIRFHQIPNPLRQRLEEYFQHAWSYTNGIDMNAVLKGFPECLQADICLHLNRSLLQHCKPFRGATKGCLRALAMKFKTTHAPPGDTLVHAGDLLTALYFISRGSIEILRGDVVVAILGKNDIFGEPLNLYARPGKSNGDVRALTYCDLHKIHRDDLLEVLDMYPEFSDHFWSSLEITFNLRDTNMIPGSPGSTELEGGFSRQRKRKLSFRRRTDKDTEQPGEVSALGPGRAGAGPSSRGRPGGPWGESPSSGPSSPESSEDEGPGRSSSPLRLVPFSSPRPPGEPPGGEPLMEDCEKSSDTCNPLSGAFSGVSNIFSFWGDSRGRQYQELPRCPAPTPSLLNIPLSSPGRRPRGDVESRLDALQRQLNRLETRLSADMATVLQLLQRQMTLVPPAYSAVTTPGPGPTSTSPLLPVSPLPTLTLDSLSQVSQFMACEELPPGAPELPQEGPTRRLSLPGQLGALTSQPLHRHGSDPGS

[2] = tested on: Par-4 secretion from mouse fibroblasts; format: cell-based; details: for fold induction at 0.5 µM: Mus musculus, Fibroblast, 24 h, read-out: Ratio of Par-4 Secretion by Arylquin Relative to Vehicle
Summary of the method: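 Cells exposed to test compound for 24 h. Conditioned medium and lysates were analysed by quantitative Western blot for Par-4 and Col1A1, with Col1A1 used to normalise secreted Par-4. Experiments were run in triplicate; data are mean ± standard deviation of at least three experiments, with Student t test.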

vimentin rod domain (residues 99-411), sequence (P08670 99-411): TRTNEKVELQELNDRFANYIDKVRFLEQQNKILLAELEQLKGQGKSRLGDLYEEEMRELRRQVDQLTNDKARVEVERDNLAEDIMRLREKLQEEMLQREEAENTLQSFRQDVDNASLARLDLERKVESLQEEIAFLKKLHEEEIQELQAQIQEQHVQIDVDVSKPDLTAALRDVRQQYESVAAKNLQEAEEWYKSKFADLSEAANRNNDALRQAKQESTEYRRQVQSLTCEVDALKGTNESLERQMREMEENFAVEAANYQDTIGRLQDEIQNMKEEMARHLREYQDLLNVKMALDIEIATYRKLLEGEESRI

SMILES | IC50 (hERG potassium channel) | fold induction at 0.5 µM [2] | Par-4 secretion activity (in words) [2] | further results
CN(C)c1ccc2cc(-c3ccccc3F)c(N)nc2c1 [1a, 3-(2-Fluorophenyl)-N^7,N^7-dimethylquinoline-2,7-diamine] |  |  |  | Stoichiometry at saturation [1]: 3-4 molecules per monomer of the rod domain
CN(C)c1ccc2cc(-c3cccc(F)c3)c(N)nc2c1 [1d, 3-(3-Fluorophenyl)-N^7,N^7-dimethylquinoline-2,7-diamine] | 1.59 ± 0.39 µM |  |  | 
CN(C)c1ccc2cc(-c3ccc(F)cc3)c(N)nc2c1 [1f, 3-(4-Fluorophenyl)-N^7,N^7-dimethylquinoline-2,7-diamine] | 30.2 ± 10.3 µM |  |  | 
CN(C)c1ccc2cc(-c3c(F)cccc3Cl)c(N)nc2c1 [1n, 3-(2-Chloro-6-fluorophenyl)-N^7,N^7-dimethylquinoline-2,7-diamine] |  | 2.4 |  | 
CN(C)c1ccc2cc(-c3c(Cl)cccc3Cl)c(N)nc2c1 [1o, 3-(2,6-Dichlorophenyl)-N^7,N^7-dimethylquinoline-2,7-diamine] |  | 2.4 |  | 
COc1ccccc1-c1cc2ccc(N(C)C)cc2nc1N [1r, 3-(2-Methoxyphenyl)-N^7,N^7-dimethylquinoline-2,7-diamine] |  | 1.7 |  | 
CN(C)c1ccc2cc(-c3ccccc3F)c(=O)[nH]c2c1 [compound 2, 7-(N,N-Dimethylamino)-3-(2-fluorophenyl)quinolin-2(1H)-one] | > 100 µM | 1.1 |  | 
CN(C)c1ccc2cc3c(nc(N)c4ccccc43)nc2c1 [compound 5, N^9,N^9-Dimethyldibenzo[b,f][1,8]naphthyridine-5,9-diamine] |  |  | inactive | 
CN(C)c1ccc2cc3c(nc2c1)[nH]c(=O)c1ccccc13 [compound 6, 9-(N,N-Dimethylamino)dibenzo[b,f][1,8]naphthyridin-5(6H)-one] |  |  | inactive | 
CN(C)c1ccc2cc(-c3ccccc3F)c(=S)[nH]c2c1 [compound 7, 7-(N,N-Dimethylamino)-3-(2-fluorophenyl)quinoline-2(1H)-thione] | > 100 µM | 1.7 |  | 
CN(C)c1ccc2cc(-c3ccccc3F)c(N3CCOCC3)nc2c1 [compound 10, 3-(2-Fluorophenyl)-N,N-dimethyl-2-morpholinoquinolin-7-amine] | 23.3 ± 3.05 µM | 1.8 |  | 
CN1CCN(c2nc3cc(N(C)C)ccc3cc2-c2ccccc2F)CC1 [compound 11, 3-(2-Fluorophenyl)-N,N-dimethyl-2-(4-methylpiperazin-1-yl)quinolin-7-amine] |  |  | high levels of Par-4 secretion | 
Nc1nc2ccccc2cc1-c1ccccc1F [compound 12, 3-(2-Fluorophenyl)quinolin-2-amine] | 14.6 ± 5.82 µM | 2.8 | high levels of Par-4 secretion | 
Nc1nc2cccc(F)c2cc1-c1ccccc1F [compound 13, 5-Fluoro-3-(2-fluorophenyl)quinolin-2-amine] |  |  | equipotent to 1a | 
Nc1nc2ccc(Cl)cc2cc1-c1ccccc1F [compound 16, 6-Chloro-3-(2-fluorophenyl)quinolin-2-amine] |  |  | equipotent to 1a | 
Nc1nc2cc(Cl)ccc2cc1-c1ccccc1F [compound 17, 7-Chloro-3-(2-fluorophenyl)quinolin-2-amine] |  |  | did not induce Par-4 secretion | Binding to vimentin rod domain (in words) ([1]; arylquin at 1 μM): did not bind the vimentin rod domain to a measurable extent; also recorded: fluorescence signal did not change in the titration
